Reference: ChEMBL document CHEMBL1914406, “Inhibitory effect of novel 5-O-acyl juglones on mammalian DNA polymerase activity, cancer cell growth and inflammatory response” (Bioorg Med Chem, 2011)
Active and inactive are the calls of the source. The rule behind the calls is not given here.

Assays:
[1] = Inhibition of Escherichia coli DNA polymerase 1 Klenow fragment using poly(dA)/oligo(dT)18 (A/T = 2/1) and dTTP as the DNA template-primer and nucleotide substrate after 60 mins
Outline: (§1)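 Compound in DMSO, sonicated 30 s. Premixed 0 °C, 10 min with enzyme (0.05 units) in 50 mM Tris-HCl pH 7.5, 1 mM DTT, 50% glycerol, 0.1 mM EDTA, then added to standard reaction mixture. Template-primers: poly(dA)/oligo(dT)18 (2/1) for pols, oligo(dT)18 for TdT, poly(rA)/oligo(dT)18 for HIV-1 RT, with [3H]dTTP. 60 min at 37 °C (Taq 74 °C). Activity relative to no-inhibitor control; mean ± SE of three experiments.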

[2] = Inhibition of calf DNA polymerase alpha using poly(dA)/oligo(dT)18 (A/T = 2/1) and dTTP as the DNA template-primer and nucleotide substrate after 60 mins; parameters: species or system Bos taurus; outline: as §1
Homo sapiens [3] = organism: Homo sapiens; experiment: Inhibition of histidine-tagged human DNA polymerase gamma using poly(dA)/oligo(dT)18 (A/T = 2/1) and dTTP as the DNA template-primer and nucleotide substrate at 10 uM after 60 mins; outline: as §1
DNA polymerase eta = DNA polymerase eta (Homo sapiens, UniProt Q9Y253); experiment: Inhibition of C-terminal His6-tagged human DNA polymerase eta (amino acids 1 to 511) using poly(dA)/oligo(dT)18 (A/T = 2/1) and dTTP as the DNA template-primer and nucleotide substrate after 60 mins; outline: as §1
Sequence of DNA polymerase eta (Q9Y253 whole entry, the tested form may be a part): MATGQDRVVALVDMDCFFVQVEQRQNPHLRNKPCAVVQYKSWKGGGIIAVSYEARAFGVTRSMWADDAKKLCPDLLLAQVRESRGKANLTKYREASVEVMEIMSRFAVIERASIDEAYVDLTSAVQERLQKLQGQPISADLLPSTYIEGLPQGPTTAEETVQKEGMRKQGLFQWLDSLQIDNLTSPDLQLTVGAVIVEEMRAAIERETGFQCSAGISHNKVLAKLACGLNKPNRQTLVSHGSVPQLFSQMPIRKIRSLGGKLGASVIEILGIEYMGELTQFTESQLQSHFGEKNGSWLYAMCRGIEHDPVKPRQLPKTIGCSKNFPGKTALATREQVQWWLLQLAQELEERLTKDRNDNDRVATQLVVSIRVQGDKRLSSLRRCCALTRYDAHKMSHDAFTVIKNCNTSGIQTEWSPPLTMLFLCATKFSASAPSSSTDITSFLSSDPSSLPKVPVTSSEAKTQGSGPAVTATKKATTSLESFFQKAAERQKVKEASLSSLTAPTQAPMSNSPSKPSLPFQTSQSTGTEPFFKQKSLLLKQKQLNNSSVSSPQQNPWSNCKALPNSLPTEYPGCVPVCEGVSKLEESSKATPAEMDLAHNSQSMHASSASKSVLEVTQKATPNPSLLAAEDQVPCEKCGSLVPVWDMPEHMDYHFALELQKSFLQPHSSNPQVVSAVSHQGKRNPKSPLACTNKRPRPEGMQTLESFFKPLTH

[4] = Cytotoxicity against mouse RAW264.7 cells; assay type: cell-based; conditions: read-out: LD50 (the source's name)
Homo sapiens [5] = organism: Homo sapiens; experiment: Inhibition of histidine-tagged human DNA polymerase gamma using bovine deoxyribonuclease 1-treated DNA and dNTP as the DNA template-primer and nucleotide substrate at 10 uM after 60 mins
T7 RNA polymerase = T7 RNA polymerase (Enterobacteria phage T7, UniProt P00573); experiment: Inhibition of T7 RNA polymerase using salmon sperm DNA and [3H]UTP at 25 degree C after 30 mins by liquid scintillation counting; parameters: species or system Escherichia phage T7
Sequence of T7 RNA polymerase (P00573 whole entry): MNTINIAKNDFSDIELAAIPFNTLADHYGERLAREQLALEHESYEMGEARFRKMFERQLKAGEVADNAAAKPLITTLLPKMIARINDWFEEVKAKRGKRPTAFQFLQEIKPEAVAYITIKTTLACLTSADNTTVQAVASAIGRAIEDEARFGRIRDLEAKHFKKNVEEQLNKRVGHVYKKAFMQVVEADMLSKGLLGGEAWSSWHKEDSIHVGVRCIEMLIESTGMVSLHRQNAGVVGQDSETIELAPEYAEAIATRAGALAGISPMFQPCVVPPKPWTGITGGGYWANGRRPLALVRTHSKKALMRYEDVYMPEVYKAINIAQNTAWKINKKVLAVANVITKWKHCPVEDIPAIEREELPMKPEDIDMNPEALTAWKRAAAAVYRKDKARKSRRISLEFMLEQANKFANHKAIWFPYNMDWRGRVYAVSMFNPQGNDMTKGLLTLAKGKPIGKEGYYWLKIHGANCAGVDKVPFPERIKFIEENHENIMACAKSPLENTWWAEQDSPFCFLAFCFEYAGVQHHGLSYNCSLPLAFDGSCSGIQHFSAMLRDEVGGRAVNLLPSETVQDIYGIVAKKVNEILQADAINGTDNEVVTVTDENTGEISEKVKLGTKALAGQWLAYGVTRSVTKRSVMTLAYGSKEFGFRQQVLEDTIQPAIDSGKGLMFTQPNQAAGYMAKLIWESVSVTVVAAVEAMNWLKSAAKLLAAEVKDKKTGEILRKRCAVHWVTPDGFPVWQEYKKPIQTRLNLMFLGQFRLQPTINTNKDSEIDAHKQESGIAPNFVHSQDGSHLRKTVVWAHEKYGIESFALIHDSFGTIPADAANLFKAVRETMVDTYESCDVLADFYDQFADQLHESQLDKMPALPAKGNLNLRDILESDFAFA

[6] = molecular target: DNA polymerase I, thermostable (Thermus aquaticus, UniProt P19821); experiment: Inhibition of Taq polymerase using poly(dA)/oligo(dT)18 (A/T = 2/1) and dTTP as the DNA template-primer and nucleotide substrate at 74 degree C after 60 mins; outline: as §1
Sequence of DNA polymerase I, thermostable (P19821 whole entry): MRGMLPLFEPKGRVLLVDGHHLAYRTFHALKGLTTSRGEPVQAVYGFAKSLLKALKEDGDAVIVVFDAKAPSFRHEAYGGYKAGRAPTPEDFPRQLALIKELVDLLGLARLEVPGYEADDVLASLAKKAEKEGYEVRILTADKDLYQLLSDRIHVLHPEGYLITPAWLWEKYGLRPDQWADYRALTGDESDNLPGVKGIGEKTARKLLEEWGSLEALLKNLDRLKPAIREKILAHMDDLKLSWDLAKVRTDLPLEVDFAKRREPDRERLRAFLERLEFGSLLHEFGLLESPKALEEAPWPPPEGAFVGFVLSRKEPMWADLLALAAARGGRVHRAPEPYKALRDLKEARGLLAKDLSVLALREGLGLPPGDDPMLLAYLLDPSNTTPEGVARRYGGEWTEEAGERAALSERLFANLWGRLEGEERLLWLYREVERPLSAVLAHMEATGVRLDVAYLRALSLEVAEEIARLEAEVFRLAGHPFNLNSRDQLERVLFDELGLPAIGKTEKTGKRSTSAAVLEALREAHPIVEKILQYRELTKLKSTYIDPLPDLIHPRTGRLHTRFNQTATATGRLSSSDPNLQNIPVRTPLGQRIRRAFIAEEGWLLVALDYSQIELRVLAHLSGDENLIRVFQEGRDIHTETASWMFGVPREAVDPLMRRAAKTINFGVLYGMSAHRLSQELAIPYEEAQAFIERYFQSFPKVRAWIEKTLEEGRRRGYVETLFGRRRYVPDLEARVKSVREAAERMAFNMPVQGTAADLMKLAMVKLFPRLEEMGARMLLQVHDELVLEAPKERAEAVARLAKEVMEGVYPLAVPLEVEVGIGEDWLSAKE

Bos taurus = organism: Bos taurus; experiment: Inhibition of calf DNA polymerase alpha using bovine deoxyribonuclease 1-treated DNA and dNTP as the DNA template-primer and nucleotide substrate at 10 uM after 60 mins
DNA polymerase iota = DNA polymerase iota (Mus musculus, UniProt Q6R3M4); experiment: Inhibition of C-terminal His6-tagged mouse DNA polymerase iota using poly(dA)/oligo(dT)18 (A/T = 2/1) and dTTP as the DNA template-primer and nucleotide substrate after 60 mins; outline: as §1
Sequence of DNA polymerase iota (Q6R3M4 whole entry): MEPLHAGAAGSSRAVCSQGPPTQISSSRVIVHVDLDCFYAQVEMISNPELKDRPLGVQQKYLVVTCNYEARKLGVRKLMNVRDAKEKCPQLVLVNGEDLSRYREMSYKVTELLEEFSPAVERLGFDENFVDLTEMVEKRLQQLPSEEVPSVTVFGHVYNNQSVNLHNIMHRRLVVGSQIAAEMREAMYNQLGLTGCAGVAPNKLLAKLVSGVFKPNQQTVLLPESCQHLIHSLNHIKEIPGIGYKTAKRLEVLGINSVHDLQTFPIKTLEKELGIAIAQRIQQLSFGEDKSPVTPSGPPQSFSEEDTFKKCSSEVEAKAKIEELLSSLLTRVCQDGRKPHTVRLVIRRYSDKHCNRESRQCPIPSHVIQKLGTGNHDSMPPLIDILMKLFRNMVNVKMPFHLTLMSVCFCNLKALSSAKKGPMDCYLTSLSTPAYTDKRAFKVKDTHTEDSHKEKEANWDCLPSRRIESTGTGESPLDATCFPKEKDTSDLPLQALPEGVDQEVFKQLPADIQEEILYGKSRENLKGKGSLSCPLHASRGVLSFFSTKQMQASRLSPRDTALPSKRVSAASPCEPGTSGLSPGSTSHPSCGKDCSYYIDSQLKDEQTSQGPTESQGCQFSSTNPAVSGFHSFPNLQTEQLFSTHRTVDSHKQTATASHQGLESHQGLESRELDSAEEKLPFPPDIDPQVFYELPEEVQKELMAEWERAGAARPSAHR

[7] = molecular target: Inosine-5'-monophosphate dehydrogenase 2 (Mus musculus, UniProt P24547); experiment: Inhibition of mouse IMP dehydrogenase type 2
Sequence of Inosine-5'-monophosphate dehydrogenase 2 (P24547 whole entry): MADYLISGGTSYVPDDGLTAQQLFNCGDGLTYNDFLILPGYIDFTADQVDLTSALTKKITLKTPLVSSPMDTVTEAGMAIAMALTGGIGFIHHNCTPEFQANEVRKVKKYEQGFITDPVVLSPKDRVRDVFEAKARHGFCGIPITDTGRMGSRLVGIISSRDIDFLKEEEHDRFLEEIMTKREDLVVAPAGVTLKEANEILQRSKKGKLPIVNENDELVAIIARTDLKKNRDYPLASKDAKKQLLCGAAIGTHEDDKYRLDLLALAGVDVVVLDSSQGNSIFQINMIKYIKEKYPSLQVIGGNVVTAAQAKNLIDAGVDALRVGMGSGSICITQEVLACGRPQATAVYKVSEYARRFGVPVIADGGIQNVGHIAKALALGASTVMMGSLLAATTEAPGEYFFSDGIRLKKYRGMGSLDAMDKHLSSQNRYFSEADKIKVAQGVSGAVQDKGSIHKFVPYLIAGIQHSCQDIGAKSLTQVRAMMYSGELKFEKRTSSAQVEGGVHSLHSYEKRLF
Outline: (§2)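 Calf primase of pol α and mouse IMP dehydrogenase type II measured by standard assays per manufacturer's specifications. Activity relative to no-compound control (100%).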

Mus musculus = experiment: Antiinflammatory activity in mouse assessed as inhibition of TPA-induced mouse ear edema at 500 ug/ear administered 30 mins before TPA challenge measured after 7 hrs relative to untreated control; assay type: functional, organism-based
Outline: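 Compound (500 µg) applied to one mouse ear; 30 min later TPA (0.5 µg) applied to both ears. Edema scored after 7 h and expressed as percentage of edema. Mean ± SE, n = 6.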

DNA polymerase lambda = DNA polymerase lambda (Homo sapiens, UniProt Q9UGP5); experiment: Inhibition of His-tagged human DNA polymerase lambda using poly(dA)/oligo(dT)18 (A/T = 2/1) and dTTP as the DNA template-primer and nucleotide substrate after 60 mins; outline: as §1
DNA polymerase beta = DNA polymerase beta (Rattus norvegicus, UniProt P06766); experiment: Inhibition of rat pol beta using poly(dA)/oligo(dT)18 (A/T = 2/1) and dTTP as the DNA template-primer and nucleotide substrate after 60 mins; outline: as §1
RAW264.7 = experiment: Cytotoxicity against mouse RAW264.7 cells at 5 uM; assay type: cell-based; conditions: raw264.7, 5 µM
[8] = Inhibition of human DNA polymerase epsilon using poly(dA)/oligo(dT)18 (A/T = 2/1) and dTTP as the DNA template-primer and nucleotide substrate after 60 mins; outline: as §1
Nucleic Acid = experiment: Binding affinity to DNA assessed as thermal transition of DNA relative to control; assay type: nucleic-acid assay
[9] = molecular target: T1, DNA polymerase lambda (Homo sapiens) (UniProt Q9UGP5); experiment: Inhibition of recombinant His-tagged human DNA polymerase lambda using bovine deoxyribonuclease 1-treated DNA and dNTP as the DNA template-primer and nucleotide substrate at 10 uM after 60 mins
T1 sequence (whole entry): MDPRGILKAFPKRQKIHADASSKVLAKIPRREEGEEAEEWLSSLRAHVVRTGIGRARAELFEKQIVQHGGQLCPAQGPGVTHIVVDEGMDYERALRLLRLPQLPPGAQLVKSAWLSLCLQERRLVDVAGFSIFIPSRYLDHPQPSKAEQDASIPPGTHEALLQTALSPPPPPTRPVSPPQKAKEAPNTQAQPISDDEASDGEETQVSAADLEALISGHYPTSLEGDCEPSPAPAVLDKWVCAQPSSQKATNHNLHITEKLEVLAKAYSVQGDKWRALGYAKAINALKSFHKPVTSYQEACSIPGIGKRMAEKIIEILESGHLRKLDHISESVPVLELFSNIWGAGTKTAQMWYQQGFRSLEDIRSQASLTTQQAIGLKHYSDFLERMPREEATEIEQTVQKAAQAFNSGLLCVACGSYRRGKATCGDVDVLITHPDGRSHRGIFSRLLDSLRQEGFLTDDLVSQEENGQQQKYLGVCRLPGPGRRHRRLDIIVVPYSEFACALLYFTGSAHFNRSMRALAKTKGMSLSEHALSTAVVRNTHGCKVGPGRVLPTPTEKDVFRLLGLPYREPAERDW

[10] = Inhibition of calf primase of DNA polymerase alpha; parameters: species or system Bos taurus; outline: as §2
HCT-116 [11] = experiment: Cytotoxicity against human HCT116 cells by WST-1 assay relative to aphidicolin; assay type: functional, cell-based
[12] = Inhibition of human DNA polymerase delta using poly(dA)/oligo(dT)18 (A/T = 2/1) and dTTP as the DNA template-primer and nucleotide substrate after 60 mins; outline: as §1
HCT-116 [13] = experiment: Cytotoxicity against human HCT116 cells by WST-1 assay relative to etoposide; assay type: functional, cell-based
HCT-116 [14] = experiment: Cytotoxicity against human HCT116 cells by WST-1 assay; assay type: functional, cell-based
Outline: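 HCT116 colon carcinoma cells (ATCC) grown in McCoy's 5A with 10% FBS, penicillin and streptomycin, 37 °C, 5% CO2. Plated at 1 × 10⁴ cells/well together with compound, which was diluted from a 10 mM DMSO stock into medium (final 0.5% DMSO). Incubated 24 h. Viability read by WST-1, expressed relative to untreated cells.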

HCT-116 [15] = experiment: Cytotoxicity against human HCT116 cells by WST-1 assay relative to camptothecin; assay type: functional, cell-based

Row | Structure (SMILES) | IC50 [1] [µM] | IC50 [2] [µM] | inhibition (Homo sapiens [3]) | IC50 (DNA polymerase eta) [µM] | CC50 [4] [µM] | inhibition (Homo sapiens [5]) | IC50 (T7 RNA polymerase) [µM] | IC50 [6] [µM] | inhibition (Bos taurus) | IC50 (DNA polymerase iota) [µM] | IC50 [7] [µM] | Activity (Mus musculus) | IC50 (DNA polymerase lambda) [µM] | IC50 (DNA polymerase beta) [µM] | Activity (RAW264.7) | IC50 [8] [µM] | Activity (Nucleic Acid) | inhibition [9] | IC50 [10] [µM] | also measured
1 | CCCCCCCCCCCC(=O)Oc1cccc2c1C(=O)C=CC2=O | > 100 | 6.3 | Active | 6.9 | > 10 | Active | > 100 | > 100 | Active | 7.1 | > 100 | Active | 7 | 7.6 | Non-toxic | 6.6 | inactive | Active | > 100 | 
2 | CCCCCCCC/C=C\CCCCCCCC(=O)Oc1cccc2c1C(=O)C=CC2=O | > 100 | 0.68 | Active | 8.4 | > 10 | Active | > 100 | > 100 | Active | 8.7 | > 100 | Active | 10.2 | 11.5 | Non-toxic | 0.7 | inactive | Active | > 100 | Activity (HCT-116 [11]): Active; IC50 [12]: 0.74 µM; Activity (HCT-116 [13]): Active; Activity (HCT-116 [14]): Active; Activity (HCT-116 [15]): Active
